Experiment [1] concerns the target Insulin-like growth factor 1 receptor (Homo sapiens) (UniProt P08069). The experiment is described as follows: Inhibition of IGF1R at 10 uM.
The target of experiment [2] is Vascular endothelial growth factor receptor 3 (Homo sapiens, UniProt P35916). Briefly: Inhibition of VEGFR3 at 10 uM.
For experiment [3], the species on record is Homo sapiens. The experiment is described as follows: Inhibition of CK2-alpha1 at 10 uM.
The target in experiment [4] is Angiopoietin-1 receptor (Homo sapiens) (UniProt Q02763). Briefly: Inhibition of TIE2 at 10 uM.
Experiment [5] has as its target Aurora kinase B (Homo sapiens) (UniProt Q96GD4). Briefly: Inhibition of aurora B at 10 uM.
The target in experiment [6] is T1, Serine/threonine-protein kinase PLK4 (Homo sapiens) (UniProt O00444).
T1 sequence (whole entry): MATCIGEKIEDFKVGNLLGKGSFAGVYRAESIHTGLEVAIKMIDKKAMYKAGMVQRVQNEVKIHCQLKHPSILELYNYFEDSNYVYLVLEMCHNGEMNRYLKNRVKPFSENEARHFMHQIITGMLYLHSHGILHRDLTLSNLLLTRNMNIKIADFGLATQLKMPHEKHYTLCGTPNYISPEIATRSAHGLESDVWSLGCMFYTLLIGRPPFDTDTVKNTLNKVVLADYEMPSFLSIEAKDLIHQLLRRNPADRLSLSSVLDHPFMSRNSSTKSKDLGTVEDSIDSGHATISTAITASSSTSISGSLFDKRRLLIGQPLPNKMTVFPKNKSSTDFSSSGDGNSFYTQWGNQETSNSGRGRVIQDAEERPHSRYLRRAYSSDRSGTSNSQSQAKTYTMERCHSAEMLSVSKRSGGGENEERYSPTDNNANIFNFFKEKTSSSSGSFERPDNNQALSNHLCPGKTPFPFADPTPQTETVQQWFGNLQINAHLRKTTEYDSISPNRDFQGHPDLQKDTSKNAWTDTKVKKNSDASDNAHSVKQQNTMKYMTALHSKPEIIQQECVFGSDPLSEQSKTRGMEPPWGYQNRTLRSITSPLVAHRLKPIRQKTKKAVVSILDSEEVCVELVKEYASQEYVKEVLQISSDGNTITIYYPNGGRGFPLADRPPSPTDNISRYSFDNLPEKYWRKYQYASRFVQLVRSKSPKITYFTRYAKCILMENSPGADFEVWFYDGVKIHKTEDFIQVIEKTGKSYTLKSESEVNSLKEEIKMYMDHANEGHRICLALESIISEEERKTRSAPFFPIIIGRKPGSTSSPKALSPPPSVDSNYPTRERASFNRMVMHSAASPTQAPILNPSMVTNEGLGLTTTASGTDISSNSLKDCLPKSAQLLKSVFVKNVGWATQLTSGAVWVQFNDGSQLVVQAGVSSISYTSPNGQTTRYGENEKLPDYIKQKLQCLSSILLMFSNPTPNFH
The experiment is described as follows: Inhibition of SAK at 10 uM.

For experiment [7], the target named is Vascular endothelial growth factor receptor 2 (Homo sapiens) (UniProt P35968). The experiment is described as follows: Inhibition of VEGFR2 at 10 uM.
Experiment [8] deals with 3-phosphoinositide-dependent protein kinase 1 (Homo sapiens) (UniProt O15530). Briefly: Inhibition of PDK1 at 10 uM.
Experiment [9] addresses Hepatocyte growth factor receptor (Homo sapiens) (UniProt P08581). The experiment is described as follows: Inhibition of MET at 10 uM.
For experiment [10], the target named is Receptor-type tyrosine-protein kinase FLT3 (Homo sapiens) (UniProt P36888). The experiment is described as follows: Inhibition of FLT3 at 10 uM.
Chain of Receptor-type tyrosine-protein kinase FLT3 (Homo sapiens) (P36888 whole entry): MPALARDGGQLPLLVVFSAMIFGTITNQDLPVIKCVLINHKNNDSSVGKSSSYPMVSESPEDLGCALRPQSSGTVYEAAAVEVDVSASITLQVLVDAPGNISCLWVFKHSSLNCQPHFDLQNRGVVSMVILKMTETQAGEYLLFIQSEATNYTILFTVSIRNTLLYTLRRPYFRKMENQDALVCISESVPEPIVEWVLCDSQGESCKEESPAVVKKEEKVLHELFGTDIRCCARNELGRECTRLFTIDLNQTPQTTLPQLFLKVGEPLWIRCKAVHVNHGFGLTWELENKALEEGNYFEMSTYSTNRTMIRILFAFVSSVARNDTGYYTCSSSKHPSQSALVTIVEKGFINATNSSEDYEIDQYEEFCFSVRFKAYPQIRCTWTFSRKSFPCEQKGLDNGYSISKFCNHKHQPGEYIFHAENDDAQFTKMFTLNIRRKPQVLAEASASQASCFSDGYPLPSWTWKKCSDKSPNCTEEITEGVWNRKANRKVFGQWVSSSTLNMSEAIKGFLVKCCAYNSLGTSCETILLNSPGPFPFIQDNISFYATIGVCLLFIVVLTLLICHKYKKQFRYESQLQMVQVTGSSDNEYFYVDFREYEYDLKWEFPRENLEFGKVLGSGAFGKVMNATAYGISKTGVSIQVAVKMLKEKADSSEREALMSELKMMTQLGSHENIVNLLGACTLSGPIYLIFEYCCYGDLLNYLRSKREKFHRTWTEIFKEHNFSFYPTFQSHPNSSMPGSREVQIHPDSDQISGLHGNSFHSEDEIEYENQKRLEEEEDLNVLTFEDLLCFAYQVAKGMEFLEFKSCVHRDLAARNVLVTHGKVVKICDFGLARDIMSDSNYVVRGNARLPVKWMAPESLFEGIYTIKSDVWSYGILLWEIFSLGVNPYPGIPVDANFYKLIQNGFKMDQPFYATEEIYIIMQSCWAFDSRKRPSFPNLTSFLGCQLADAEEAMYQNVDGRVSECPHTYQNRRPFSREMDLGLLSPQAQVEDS
For experiment [11], the species on record is Homo sapiens. Briefly: Inhibition of CDK4/cyclinD1 at 10 uM.
Experiment [12] has as its target Serine/threonine-protein kinase PLK1 (Homo sapiens) (UniProt P53350). The experiment is described as follows: Inhibition of PLK1 at 10 uM.
In experiment [13] the target is Receptor tyrosine-protein kinase erbB-2 (Homo sapiens) (UniProt P04626). Briefly: Inhibition of ERBB2 at 10 uM.
The target in experiment [14] is T2, Aurora kinase A (Homo sapiens) (UniProt O14965).
T2 sequence (whole entry): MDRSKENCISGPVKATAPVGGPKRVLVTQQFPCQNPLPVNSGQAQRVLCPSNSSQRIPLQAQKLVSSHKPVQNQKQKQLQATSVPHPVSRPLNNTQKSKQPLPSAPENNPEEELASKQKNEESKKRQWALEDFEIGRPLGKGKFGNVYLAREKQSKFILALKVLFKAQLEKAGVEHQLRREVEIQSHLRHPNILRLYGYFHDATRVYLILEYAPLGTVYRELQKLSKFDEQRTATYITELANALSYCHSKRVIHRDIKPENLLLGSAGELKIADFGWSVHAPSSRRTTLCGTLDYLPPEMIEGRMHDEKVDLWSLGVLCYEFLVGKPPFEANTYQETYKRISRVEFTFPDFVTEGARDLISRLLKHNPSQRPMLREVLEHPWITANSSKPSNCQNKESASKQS
Briefly: Inhibition of aurora A at 10 uM.

Experiment [15] concerns the target Focal adhesion kinase 1 (Homo sapiens) (UniProt Q05397). Briefly: Inhibition of FAK at 10 uM.
Experiment [16] concerns NCI-H460. Briefly: Antiproliferative activity against human NCI-H460 cells at 100 uM after 48 hrs relative to control. The class given is functional. The note with it: NCI-H460, 48 h. Put shortly: (§1)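 NCI three-cell-line prescreen (MCF7 breast, NCI-H460 non-small cell lung, SF-268 CNS). Cells inoculated and preincubated in microtiter plates, then exposed to test agent at 10^-4 M for 48 h. Alamar blue end-point read-out. Growth of treated cells expressed as percent of untreated control cells.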

Experiment [17] concerns the target Proto-oncogene tyrosine-protein kinase Src (Homo sapiens) (UniProt P12931). The experiment is described as follows: Inhibition of SRC at 10 uM.
The test system of experiment [18] is SF-268. Briefly: Antiproliferative activity against human SF268 cells at 100 uM after 48 hrs relative to control. It counts as functional. To be noted: SF-268, 48 h. Put shortly: as §1

For eight compounds, inhibition and growth, % of control results are on record in ChEMBL document CHEMBL1139946, “1-Aryl-4,6-dihydropyrazolo[4,3-d][1]benzazepin-5(1H)-ones: a new class of antiproliferative agents with selectivity for human leukemia and breast cancer cell lines” (Eur J Med Chem, 2007).

In general, inhibition refers to the percentage by which the read-out fell short of the control.

Chain of Insulin-like growth factor 1 receptor (Homo sapiens) (P08069 31-736 limits assumed): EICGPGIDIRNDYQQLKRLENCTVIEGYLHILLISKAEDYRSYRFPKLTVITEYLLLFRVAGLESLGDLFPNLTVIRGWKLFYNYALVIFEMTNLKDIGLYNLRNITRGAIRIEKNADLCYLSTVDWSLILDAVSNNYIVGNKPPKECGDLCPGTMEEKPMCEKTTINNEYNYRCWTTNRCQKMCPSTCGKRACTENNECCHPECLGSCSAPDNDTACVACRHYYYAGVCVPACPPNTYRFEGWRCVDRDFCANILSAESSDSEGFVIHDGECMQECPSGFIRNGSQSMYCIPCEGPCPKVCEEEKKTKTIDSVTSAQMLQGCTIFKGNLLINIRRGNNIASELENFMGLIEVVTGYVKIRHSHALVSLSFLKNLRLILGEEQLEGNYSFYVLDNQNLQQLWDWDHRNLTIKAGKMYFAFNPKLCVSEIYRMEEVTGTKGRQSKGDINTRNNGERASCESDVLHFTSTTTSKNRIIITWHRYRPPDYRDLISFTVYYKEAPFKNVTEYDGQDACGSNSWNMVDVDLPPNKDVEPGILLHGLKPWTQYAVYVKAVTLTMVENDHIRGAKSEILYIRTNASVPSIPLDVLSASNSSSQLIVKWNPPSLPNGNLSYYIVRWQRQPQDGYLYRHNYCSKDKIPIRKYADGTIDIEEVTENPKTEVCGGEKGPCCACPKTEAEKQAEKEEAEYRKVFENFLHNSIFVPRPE
Chain of Insulin-like growth factor 1 receptor (Homo sapiens) (P08069 741-1367 limits assumed): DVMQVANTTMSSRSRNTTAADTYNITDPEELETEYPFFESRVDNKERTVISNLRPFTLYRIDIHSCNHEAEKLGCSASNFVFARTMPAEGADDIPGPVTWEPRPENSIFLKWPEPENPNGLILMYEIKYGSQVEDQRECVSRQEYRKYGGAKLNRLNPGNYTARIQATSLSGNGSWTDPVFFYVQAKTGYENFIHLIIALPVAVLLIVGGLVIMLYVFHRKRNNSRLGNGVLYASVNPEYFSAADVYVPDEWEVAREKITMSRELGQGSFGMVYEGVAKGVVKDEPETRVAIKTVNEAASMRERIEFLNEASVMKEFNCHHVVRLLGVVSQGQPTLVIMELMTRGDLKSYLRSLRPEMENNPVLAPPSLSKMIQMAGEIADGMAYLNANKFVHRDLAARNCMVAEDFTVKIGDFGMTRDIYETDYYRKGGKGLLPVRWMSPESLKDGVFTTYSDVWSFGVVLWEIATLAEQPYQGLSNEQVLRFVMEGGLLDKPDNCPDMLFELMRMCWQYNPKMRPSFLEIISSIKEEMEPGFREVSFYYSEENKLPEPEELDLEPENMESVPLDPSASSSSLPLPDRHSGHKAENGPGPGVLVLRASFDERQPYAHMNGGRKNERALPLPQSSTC
Chain of Serine/threonine-protein kinase PLK1 (Homo sapiens) (P53350 whole entry): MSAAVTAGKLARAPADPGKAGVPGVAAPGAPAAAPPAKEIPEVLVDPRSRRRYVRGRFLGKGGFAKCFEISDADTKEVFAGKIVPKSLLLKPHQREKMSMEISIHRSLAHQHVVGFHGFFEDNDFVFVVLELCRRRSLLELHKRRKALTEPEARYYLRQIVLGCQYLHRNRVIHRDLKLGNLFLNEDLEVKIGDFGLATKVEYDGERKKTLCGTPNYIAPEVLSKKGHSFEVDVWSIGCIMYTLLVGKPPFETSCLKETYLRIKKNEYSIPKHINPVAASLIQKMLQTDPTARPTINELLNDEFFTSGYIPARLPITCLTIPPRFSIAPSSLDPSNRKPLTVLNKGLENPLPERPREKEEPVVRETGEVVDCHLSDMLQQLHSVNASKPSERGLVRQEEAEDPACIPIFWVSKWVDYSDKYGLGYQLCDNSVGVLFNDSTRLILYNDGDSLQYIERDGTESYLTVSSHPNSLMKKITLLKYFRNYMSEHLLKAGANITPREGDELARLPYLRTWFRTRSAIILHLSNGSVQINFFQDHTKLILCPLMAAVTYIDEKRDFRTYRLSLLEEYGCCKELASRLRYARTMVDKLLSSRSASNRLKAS
Chain of Hepatocyte growth factor receptor (Homo sapiens) (P08581 whole entry): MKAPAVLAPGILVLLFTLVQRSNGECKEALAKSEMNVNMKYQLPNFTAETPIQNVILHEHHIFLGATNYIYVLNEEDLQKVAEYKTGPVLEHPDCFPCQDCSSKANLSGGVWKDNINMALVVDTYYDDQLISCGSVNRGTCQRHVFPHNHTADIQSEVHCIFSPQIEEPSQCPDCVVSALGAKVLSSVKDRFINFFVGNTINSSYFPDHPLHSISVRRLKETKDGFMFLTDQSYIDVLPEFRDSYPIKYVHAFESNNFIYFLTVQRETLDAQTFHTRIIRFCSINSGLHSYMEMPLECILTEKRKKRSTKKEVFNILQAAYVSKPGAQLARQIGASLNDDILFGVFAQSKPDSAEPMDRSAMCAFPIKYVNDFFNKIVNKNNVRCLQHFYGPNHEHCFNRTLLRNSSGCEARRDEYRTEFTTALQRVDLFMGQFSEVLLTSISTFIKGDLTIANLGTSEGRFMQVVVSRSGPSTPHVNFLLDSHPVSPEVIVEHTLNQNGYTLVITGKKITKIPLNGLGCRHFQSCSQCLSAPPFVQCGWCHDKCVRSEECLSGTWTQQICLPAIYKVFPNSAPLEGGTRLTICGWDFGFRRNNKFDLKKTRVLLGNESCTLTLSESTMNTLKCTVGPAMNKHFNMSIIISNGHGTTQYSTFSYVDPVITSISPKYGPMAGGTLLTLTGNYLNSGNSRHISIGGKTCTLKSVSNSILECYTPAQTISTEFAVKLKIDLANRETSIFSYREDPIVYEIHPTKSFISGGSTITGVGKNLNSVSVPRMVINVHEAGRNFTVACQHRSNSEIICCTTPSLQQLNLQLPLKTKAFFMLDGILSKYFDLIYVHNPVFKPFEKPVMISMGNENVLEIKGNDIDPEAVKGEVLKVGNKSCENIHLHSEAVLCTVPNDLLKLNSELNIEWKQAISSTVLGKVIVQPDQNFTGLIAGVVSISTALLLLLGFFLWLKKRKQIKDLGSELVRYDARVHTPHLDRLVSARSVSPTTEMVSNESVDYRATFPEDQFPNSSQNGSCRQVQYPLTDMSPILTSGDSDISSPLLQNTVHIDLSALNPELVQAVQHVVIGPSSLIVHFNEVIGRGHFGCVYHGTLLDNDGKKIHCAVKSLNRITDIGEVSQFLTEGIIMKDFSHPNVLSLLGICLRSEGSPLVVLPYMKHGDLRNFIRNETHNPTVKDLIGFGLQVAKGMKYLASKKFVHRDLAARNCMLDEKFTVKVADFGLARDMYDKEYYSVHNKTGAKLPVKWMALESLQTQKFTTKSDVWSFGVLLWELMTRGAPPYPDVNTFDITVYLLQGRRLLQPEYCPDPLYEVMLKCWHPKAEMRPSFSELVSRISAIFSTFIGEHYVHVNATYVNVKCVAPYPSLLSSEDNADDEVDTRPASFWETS
Chain of Aurora kinase B (Homo sapiens) (Q96GD4 whole entry): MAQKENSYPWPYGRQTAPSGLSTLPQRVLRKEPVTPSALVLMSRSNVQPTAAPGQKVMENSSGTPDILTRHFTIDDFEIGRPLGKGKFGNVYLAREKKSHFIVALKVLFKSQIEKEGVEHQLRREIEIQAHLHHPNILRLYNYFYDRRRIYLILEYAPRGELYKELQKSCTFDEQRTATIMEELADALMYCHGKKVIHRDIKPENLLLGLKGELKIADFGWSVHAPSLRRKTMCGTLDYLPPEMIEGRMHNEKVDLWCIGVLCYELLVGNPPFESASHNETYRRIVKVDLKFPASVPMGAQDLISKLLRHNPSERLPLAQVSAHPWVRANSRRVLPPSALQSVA

On to `O=C1Cc2cnn(-c3ccc(C(F)(F)F)cc3)c2-c2ccccc2N1`, for which the inhibition in experiment [1], in experiment [2], in experiment [3], in experiment [4], in experiment [5] and in [6] was below 40% in each case. Moreover, the inhibition in [7], in [8], in [9], in experiment [10], in experiment [11] and in experiment [12] was below 40% in each case. For the same compound, the inhibition in experiment [13], in experiment [14], in [15] and in experiment [17] was below 40% each time. Besides, in experiment [16], the growth, % of control at 100 µM was 28%.
Turning to `O=C1Cc2cnn(-c3cccc(Cl)c3)c2-c2ccccc2N1`, the inhibition in experiment [1], in experiment [2], in [3], in experiment [4], in experiment [5] and in experiment [6] was below 40% throughout. Moreover, the inhibition in experiment [7] was below 40%; in experiment [8] it was below 40%; in experiment [9] it was below 40%; in [10] it was below 40%; in [11], above 40%; in [12], below 40%. The inhibition in experiment [13], in [14], in [15] and in experiment [17] was below 40% throughout. Also, the results for the growth, % of control at 100 µM in experiment [18] and in [16] were 101% and 39%, respectively.
For `O=C1Cc2cnn(-c3ccccc3Cl)c2-c2ccccc2N1`, the inhibition in experiment [1], in experiment [2], in experiment [3], in experiment [4], in experiment [5] and in [6] was below 40% each time. For the same compound, the inhibition in experiment [7], in experiment [8], in experiment [9], in experiment [10], in [11] and in experiment [12] was below 40% each time. In addition, the inhibition in experiment [13], in experiment [14], in experiment [15] and in experiment [17] was below 40% throughout. Moreover, the growth, % of control at 100 µM in experiment [18] came out at 71%; in experiment [16], 53%.
Regarding `O=C1Cc2cnn(-c3ccccc3)c2-c2ccccc2N1`, the inhibition in [1], in experiment [2], in experiment [3], in experiment [4], in experiment [5] and in experiment [6] was below 40% throughout. Moreover, the inhibition in experiment [7], in [8], in experiment [9], in experiment [10], in [11] and in experiment [12] was below 40% in each case. For the same compound, the inhibition in [13], in experiment [14], in [15] and in [17] was below 40% throughout. In addition, the growth, % of control at 100 µM in experiment [18] was 90%; in [16], 33%.
With `COc1ccc(-n2ncc3c2-c2ccccc2NC(=O)C3)cc1`, the inhibition in experiment [1], in [2], in experiment [3], in experiment [4], in experiment [5] and in experiment [6] was below 40% throughout. Also, the inhibition in experiment [7], in experiment [8], in experiment [9], in experiment [10], in [11] and in experiment [12] was below 40% each time. Further, the inhibition in experiment [13], in [14], in [15] and in experiment [17] was below 40% in each case. The growth, % of control at 100 µM in [18] turned out to be 88%; in experiment [16], 26%.
`O=C1Cc2cnn(-c3ccccc3F)c2-c2ccccc2N1`: the inhibition in experiment [1], in experiment [2], in [3], in experiment [4], in [5] and in experiment [6] was below 40% each time. Further, the inhibition in experiment [7], in experiment [8], in experiment [9], in [10], in experiment [11] and in [12] was below 40% throughout. In addition, the inhibition in [13], in [14], in experiment [15] and in experiment [17] was below 40% each time. Moreover, the growth, % of control at 100 µM came to 98% in [18] and 49% in [16].
With `O=C1Cc2cnn(-c3ccc(Cl)cc3)c2-c2ccccc2N1`, the inhibition in experiment [1], in experiment [2], in experiment [3], in experiment [4], in experiment [5] and in experiment [6] was below 40% throughout. The inhibition in experiment [7], in [8], in experiment [9], in experiment [11], in [12] and in experiment [13] was below 40% throughout. Also, the inhibition in experiment [14], in experiment [15] and in [17] was below 40% each time. Moreover, the growth, % of control at 100 µM turned out to be 80% in experiment [18] and 41% in experiment [16].
Consider `CC(C)(C)c1ccc(-n2ncc3c2-c2ccccc2NC(=O)C3)cc1`, for which the inhibition in experiment [1], in [3], in experiment [4], in [5], in [6] and in experiment [7] was below 40% each time. Further, the inhibition in experiment [8], in experiment [9], in experiment [10], in experiment [11], in experiment [12] and in experiment [13] was below 40% throughout. In addition, the inhibition in experiment [14], in [15] and in [17] was below 40% in each case. Further, the growth, % of control at 100 µM in experiment [16] was 11%.
